Compound activity (PubChem BioAssay)
Most compounds without a hit are left out; they make up all but 12% or so of the library.
Diaphorase act – compounds boosting diaphorase resazurin reduction – biochemical, uHTS, resorufin fluorescence, counter-screen for diaphorase-coupled primary assays, primary screen | Diaphorase/resazurin coupled assay, 16 min; active compounds read high; 1 = vehicle wells, 0 = NADH-free wells | activation factor at 20 µM | 0.005% of 190,000 active;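 active means diaphorase activity raised at least twofold by the compound at 20 µM; inactive means activation factor below 2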
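Assay system: Purified diaphorase enzyme from Clostridium kluyveri | Amount: Enzyme 0.07 U/mL final | Dosing: Compound 20 µM once, DMSO 1% | Timing: 16 min reaction at room temperature | Detection: Fluorescence, excitation 544 nm and emission 590 nm | Evaluation: Higher resorufin formation from activation or reduction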
KCC2 mod – KCC2 cotransporter modulators, thallium flux, primary screen, cell-based, HEK293 KCC2, FluoZin-2 fluorescence, MLSMR; KCC2 cells, thallium flux FluoZin-2 fluorescence; B-score of Tl+ flux slope (higher = more flux/activation; lower = inhibition) at 10 µM; AID 1456, 2008; 2.2% of 190,000 active;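 active means thallium flux slope and its plate-corrected score both differing from the plate sample mean at a set confidence after two filtering rounds, in either direction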;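 further: slope of fluorescence scaled to starting intensity during 10 to 20 s after thallium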
WT yeast gro inh – growth inhibition of WT strain, primary screen, mitochondrial fusion inhibitor project, WT and mutant strains, chemical genetic. mitochondrial fusion phenotypic screen. inhibition, % at 10 µM. 2.1% of 190,000 active. AID 1362, 2008; in the data active means inhibition above about 58%; tested in S. cerevisiae
Lmaj promast – Leishmania major promastigote growth inhibition, primary screen; inhibition, % at 10 µM; Leishmania major promastigotes, resazurin fluorescence viability; 9% of 200,000 active; AID 1063, 2008; in the data active means inhibition above about 50%;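 further: promastigotes grown with compound for 44 hours at 28 °C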
ROMK primary – ROMK potassium channel modulators, primary screen, cell-based, thallium flux, MLSMR library. Tet-inducible ROMK, thallium flux fluorescence; actives lie on both sides. B-score at 10 µM. 2% of 130,000 active;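 active means signal ratio slope over the read window, or its plate-corrected B-score, at least 3 SD from the plate mean, either direction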;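 further: B-score of the F/F0 ratio slope over 7 to 12 s after thallium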
Target sequence (P48048 whole entry, looked up): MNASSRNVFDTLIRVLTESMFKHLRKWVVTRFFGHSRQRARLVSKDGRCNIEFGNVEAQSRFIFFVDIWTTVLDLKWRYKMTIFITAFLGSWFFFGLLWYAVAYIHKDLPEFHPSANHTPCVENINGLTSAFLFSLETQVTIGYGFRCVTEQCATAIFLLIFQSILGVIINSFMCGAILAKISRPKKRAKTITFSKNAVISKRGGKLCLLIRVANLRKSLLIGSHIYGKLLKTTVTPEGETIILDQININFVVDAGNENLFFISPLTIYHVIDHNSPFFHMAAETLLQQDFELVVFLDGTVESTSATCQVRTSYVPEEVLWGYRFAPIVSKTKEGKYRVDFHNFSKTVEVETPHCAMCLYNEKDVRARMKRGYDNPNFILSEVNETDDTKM
Diaphorase inh – diaphorase inhibitors and chemical oxidizers, primary screen, counter-screen for diaphorase-coupled primary assays, biochemical, uHTS, resorufin fluorescence. 0.69% of 190,000 active. inhibition, % at 20 µM. diaphorase resazurin-to-resorufin fluorescence, NADH, 16 min; bacterial (C. kluyveri) enzyme, not human. AID 1217, 2008;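 active means primary screen inhibition at 20 µM above a set limit, cut at about 50% in these data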;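 further: plate controls were DMSO with full reaction for no effect and wells lacking NADH for full effect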
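controls = No-NADH positive control and DMSO neutral control | system = Clostridium kluyveri diaphorase enzyme | timing = reaction incubation of 16 min at room temperature | signal = resorufin fluorescence 544/590 nm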
Active calls of the source: *; / = no result shown.

SMILES	Diaphorase act	KCC2 mod	WT yeast gro inh	Lmaj promast	ROMK primary	Diaphorase inh
Cc1ccc(NC(=O)c2ccc3ncsc3c2)cc1S(=O)(=O)N(C)C	/	-1.67	/	/	/	/
CC(C)N(C(=O)CSc1nnc(-c2cc3ccccc3cc2O)n1Cc1ccco1)C(C)C	0.8	0.195	7.8	53.5*	-0.442	18.8
CCC1Cc2c(nc(N)c3c(N)nc(N4CCCCC4)c(C#N)c23)O1 (centres undefined)	0.7	-1.74	-11.2	50.8*	1.4	27.2
COc1cccc(NC(=S)NC2CC3CCCC(C2)N3C2CCCC2)c1 (centres undefined)	0.8	0.188	-27.9	37.5	-2.03	21.4
Cc1ccc(S(=O)(=O)Nc2nc3ccccc3nc2NCc2ccc3c(c2)OCO3)cc1C	0.8	0.273	0.7	-4.8	/	15.1
N=c1n(CCN2CCCC2)c2ccccc2n1CC(O)c1ccco1 (centres undefined)	0.9	/	40.3	-2.0	/	8.7
COc1ccc(N=C2C(=O)Nc3ccccc32)cc1	0.8	-0.085	-8.3	100.0*	/	23.3
O=C(N/N=C/c1ccc([N+](=O)[O-])o1)c1ccc(O)cc1	0.9	0.48	5.1	99.6*	/	11.2
Cc1cc(C)nc(Sc2ncnc(N)c2[N+](=O)[O-])n1	1	-1.24	2.6	57.9*	0.364	0.9
CC(Oc1ccc(Cl)cc1)C(=O)NNC(=S)NC(=O)c1ccco1 (centres undefined)	0.8	25.6*	84.8	9.0	1.25	25.0
Cc1ccc(CN2CCN(Cc3cccc(-n4cccn4)c3)CC2CCO)cc1 (centres undefined)	0.7	-0.0335	7.5	79.8*	-0.839	31.8
COc1ccc2c(C)nc(Nc3nc(C)cc(C)n3)nc2c1	1	-0.536	18.3	21.6	0.883	-3.2
Cc1ccc(NC(=S)N(CCCN2CCOCC2)Cc2cccs2)c(C)c1	1	0.0026	0.4	69.2*	-1.62	0.0
COc1ccc(C(=O)Nc2nc3ccccc3s2)cc1OC	/	-0.0564	68.0*	68.7*	-0.106	/
COc1ccc(C(=O)/C(C#N)=N/Nc2ccc([N+](=O)[O-])cc2)cc1	0.6	-3.6*	64.8*	56.4*	6.05*	35.3
C=CCNC(=O)/C(=C/c1cccc([N+](=O)[O-])c1)NC(=O)c1ccccc1	0.9	0.816	20.1	-3.3	-0.764	11.0
CC1(C)CNc2cc(N)ccc2S1	0.3	1.55	-6.2	0.7	-0.476	72.4*
C(=N\Nc1ncnc2sc3c(c12)CCC3)/c1ccncc1	1.2	-1.02	-2.5	65.9*	-1.4	-19.5
CN1CCN(C2=Cc3ccccc3Sc3cc(F)c(Cl)cc32)CC1	1	-0.417	98.5*	92.5*	0.589	-3.7
COC(=O)[C@@H]1[C@@H](C#N)C2(c3ccccc3-c3ccccc32)N(c2ccc(Cl)cc2)N1C#N	0.9	-1.07	73.6*	-1.5	-0.326	14.9
CCCN(CCC)C(C)C(=O)NCC1(c2ccccc2)CCCC1 (centres undefined)	0.9	-0.215	2.3	11.0	-0.886	14.4
O=C(Cc1ccc(Br)cc1)NNC(=O)Nc1ccc(Cl)cc1	1	0.198	10.3	72.5*	0.0885	2.4
O=C(c1ccccc1)c1ccccc1N/C=C/c1nnnn1-c1ccccc1	0.9	-0.0117	24.7	53.8*	/	6.0
COc1ccc(S(=O)(=O)N2CCC(C(=O)N3CCc4ccccc4C3)CC2)cc1Cl	0.9	-3.1	16.1	96.4*	/	12.6
COc1cc(OC)c(OC)cc1NC(=O)CC1COc2ccccc2O1 (centres undefined)	1.1	-0.62	-11.8	-6.7	-0.148	-6.7
SMILES	Diaphorase act	KCC2 mod	WT yeast gro inh	Lmaj promast	ROMK primary	Diaphorase inh
NS(=O)(=O)c1cccc(NC(=O)COC(=O)CN2C(=O)C3CC=CCC3C2=O)c1 (centres undefined)	1	0.405	-2.9	7.6	-0.214	1.6
Cc1ccc(C)c(N(CC(=O)Nc2cc(Cl)ccc2Oc2ccccc2)S(C)(=O)=O)c1	0.8	/	21.2	51.5*	/	18.4
O=C(NNC(=S)Nc1ccccc1)c1ccc2ncccc2c1	1.1	/	-7.6	2.7	-0.116	-8.4
COc1ccccc1C(=O)NC(CCSC)C(=O)OC(C)C(N)=O (centres undefined)	0.9	-0.0436	0.0	-3.7	1.48	11.5
CC(C)CCn1nc(C(=O)Nc2nc3c(s2)CCCC3)c2ccccc2c1=O	0.9	1.52	31.0	64.7*	0.166	12.8
COc1ccc2cc(C(=O)C3CCCN(C(=O)c4snnc4C)C3)ccc2c1 (centres undefined)	0.9	0.129	11.9	7.4	-0.969	9.0
CN(Cc1cc(=O)n2ccsc2n1)C1CCCCC1	1.1	0.0593	4.0	3.9	0.495	-8.9
C#CCn1cc(/C=N/NC(=O)COc2cccc3cccnc23)c2ccccc21	0.9	-0.0389	8.3	57.5*	0.485	8.2
O=C(N/N=C\c1ccc(Cl)cc1Cl)c1sccc1-n1cccc1	0.7	/	14.2	99.9*	/	25.5
COC(=O)c1c(NC(=O)COC(=O)[C@@H](NS(=O)(=O)c2ccc(C)cc2)C(C)C)sc2c1CCC2	0.9	-0.336	33.4	94.3*	-0.311	7.3
CCC(C)NC(=O)CSc1nc2c(sc(=S)n2Cc2ccco2)c(=O)n1-c1ccccc1 (centres undefined)	0.9	-0.801	15.8	17.4	0.215	7.0
C=CCOc1nc2c(c(=O)n(C)c(=O)n2C)n1Cc1c(Cl)cccc1Cl	0.9	-1.57	-0.7	64.3*	-1.47	13.9
COc1ccc2cc3cc(C(=O)NCc4ccco4)oc3nc2c1	0.9	0.348	-7.2	59.8*	-0.492	7.2
O=C(Nc1c2ccccc2nc2ccccc12)C(Cl)(Cl)Cl	0.9	/	33.3	100.5*	/	12.8
COc1ccc(NC(=O)CCC(=O)N/N=C/c2ccc([N+](=O)[O-])s2)cc1	0.8	0.49	75.2	100.4*	/	17.6
CN(C)CCOC(c1ccc(Cl)cc1)c1ccccn1 (centres undefined)	0.9	0.223	-6.3	23.0	-0.12	7.0
Cc1ccc(-n2c(O)c(C=NCc3ccccn3)c3ccccc3c2=O)cc1C	0.9	0.0221	-1.9	70.8*	0.36	13.4
CN1CCN(c2ccc(Cl)cc2NC(=O)/C=C/c2cccc(F)c2)CC1	1.1	-0.439	16.6	45.3	0.138	-12.6
O=c1c2cc(N3CCOCC3)ccc2[nH]c(=S)n1Cc1ccc(Cl)cc1	1	2.35	21.7	7.9	-0.497	-2.3
COc1ccc(/C=C(\NC(=O)c2ccccc2)C(=O)NC2CCS(=O)(=O)C2)cc1 (centres undefined)	/	0.0225	/	/	-0.147	/
COc1cc2nc(CN(C)Cc3ccc(OC)c(OC)c3OC)[nH]c(=O)c2cc1OC	0.9	/	0.1	9.1	-0.407	8.8
C=CCn1c(C)c(C(C)=O)c(N2CCCC2)nc1=S	0.4	1.83	10.0	-2.4	/	55.8*
COc1ccc(-c2nn(-c3ccccc3)cc2/C=N/NC(=O)c2cccc(S(=O)(=O)Nc3ccccc3OC)c2)cc1	0.9	0.831	-11.3	51.9*	/	14.6
